According to ChEMBL document CHEMBL4689842, “EUbOPEN Chemogenomics Library wave 1” (2021):
“And” between values parts separate entries of the source, which are not always exact repeats. Identical values can stand only once.

Tested on: HEK-293T
Assay: Multiplex assay against HEK293T;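 for Population Tubulin-Different-Phenotype (%): share of the cells with healthy nuclei that show this phenotype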
Type: toxicity, cell-based
Settings: human, 10 µM, compound concentration 10 uM
Summary of the method: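 Hoechst33342, BioTracker Green Microtubule Cytoskeleton Dye, MitoTracker Red and Annexin V Alexa Fluor 680 were added to live cells at seeding, and imaging on a CQ1 microscope at 37°C and 5% CO2 followed compound addition. Gating by CellPathfinder machine learning separated cells into Hoechst high-intensity objects or normal cells, then normal cells into healthy, pyknosed or fragmented nuclei, then pyknosed cells into mitotic or apoptotic. Per cents of healthy-nucleus cells are reported for the tubulin, mitochondrial-mass and membrane-permeability phenotypes.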

## Cn1c(-c2csc(C3CCN(CC4=NC5N=CC=CC5N4)CC3)n2)nc2ccccc21 (configuration not stated) [BAY-070]
12 h, replicate 1
  Population Apoptotic (%): 19% and 14%
  Population Fragmented Nuclei (%): 25% and 9%
  Population Healthy Nuclei (%): 48% and 56%
  Population Hoechst High Intensity Objects (%): 16% and 14%
  Population Membrane Permeable-Phenotype (%): 5% and 3%
  Population Mitochondria Different-Phenotype (%): 5% and 8%
  Population Mitotic Cells (%): 80% and 85%
  Population Normal (%): 83% and 85%
  Population Pyknosed Nuclei (%): 26% and 33%
  Population Tubulin-Different-Phenotype (%): 7% and 10%
  Total Cell Count: 591 and 756
12 h, replicate 2
  Population Apoptotic (%): 15% and 10%
  Population Fragmented Nuclei (%): 3% and 6%
  Population Healthy Nuclei (%): 82% and 88%
  Population Hoechst High Intensity Objects (%): 5% and 2%
  Population Membrane Permeable-Phenotype (%): 1%
  Population Mitochondria Different-Phenotype (%): 21%
  Population Mitotic Cells (%): 84% and 89%
  Population Normal (%): 94% and 97%
  Population Tubulin-Different-Phenotype (%): 14% and 5%
  Total Cell Count: 1063 and 1470
24 h, replicate 1
  Population Apoptotic (%): 15% and 24%
  Population Fragmented Nuclei (%): 10% and 21%
  Population Healthy Nuclei (%): 63% and 62%
  Population Hoechst High Intensity Objects (%): 9% and 10%
  Population Membrane Permeable-Phenotype (%): 6%
  Population Mitochondria Different-Phenotype (%): 7% and 4%
  Population Mitotic Cells (%): 84% and 75%
  Population Normal (%): 90% and 89%
  Population Pyknosed Nuclei (%): 25% and 16%
  Total Cell Count: 694 and 578
24 h, replicate 2
  Population Apoptotic (%): 9% and 17%
  Population Fragmented Nuclei (%): 14% and 5%
  Population Healthy Nuclei (%): 83% and 87%
  Population Hoechst High Intensity Objects (%): 2% and 5%
  Population Membrane Permeable-Phenotype (%): 5%
  Population Mitochondria Different-Phenotype (%): 1% and 11%
  Population Mitotic Cells (%): 90% and 82%
  Population Normal (%): 97% and 94%
  Total Cell Count: 2202 and 1248

## CNCc1ccccc1-c1csc([C@H](C)Nc2nc(C)nc3cc(OC)c(OC)cc23)c1 [BAY-294]
12 h, replicate 1
  Population Apoptotic (%): 83% and 29% and 42%
  Population Fragmented Nuclei (%): 16% and 15% and 12%
  Population Hoechst High Intensity Objects (%): 19% and 16% and 22%
  Population Normal (%): 80% and 83% and 77%
  Population Pyknosed Nuclei (%): 82% and 39% and 67%
  Population Tubulin-Different-Phenotype (%): 50% and 90% and 54%
  Total Cell Count: 623 and 618
12 h, replicate 2
  Population Mitochondria Different-Phenotype (%): 86% and 88% and 34%
  Population Normal (%): 88% and 95% and 96%
  Population Tubulin-Different-Phenotype (%): 71% and 72% and 98%
  Total Cell Count: 864 and 1201
24 h, replicate 1
  Population Apoptotic (%): 71% and 57% and 28%
  Population Fragmented Nuclei (%): 22% and 24% and 13%
  Population Hoechst High Intensity Objects (%): 14% and 18% and 13%
  Population Mitotic Cells (%): 28% and 42% and 72%
  Population Normal (%): 85% and 81% and 86%
  Population Pyknosed Nuclei (%): 77% and 61% and 26%
  Total Cell Count: 631 and 647
24 h, replicate 2
  Population Fragmented Nuclei (%): 8% and 5% and 12%
  Population Membrane Permeable-Phenotype (%): 11% and 30%
  Population Normal (%): 87% and 92% and 96%
  Population Tubulin-Different-Phenotype (%): 49% and 76% and 94%
  Total Cell Count: 903 and 1682
48 h, replicate 1
  Population Apoptotic (%): 79%
  Population Fragmented Nuclei (%): 31%
  Population Healthy Nuclei (%): 0%
  Population Hoechst High Intensity Objects (%): 18%
  Population Membrane Permeable-Phenotype (%): 0%
  Population Mitochondria Different-Phenotype (%): 100%
  Population Mitotic Cells (%): 20%
  Population Normal (%): 81%
  Population Pyknosed Nuclei (%): 68%
  Population Tubulin-Different-Phenotype (%): 100%
48 h, replicate 2
  Population Apoptotic (%): 96%
  Population Fragmented Nuclei (%): 17%
  Population Healthy Nuclei (%): 33%
  Population Hoechst High Intensity Objects (%): 6%
  Population Membrane Permeable-Phenotype (%): 6%
  Population Mitochondria Different-Phenotype (%): 87%
  Population Mitotic Cells (%): 3%
  Population Normal (%): 93%
  Population Pyknosed Nuclei (%): 49%
  Population Tubulin-Different-Phenotype (%): 96%

## CN(C)c1ncnc(-c2ccc3nc(Nc4cc(CN5CCN(C(=O)CC(F)(F)F)CC5)ccn4)[nH]c3c2)c1Cl [BAY-440]
12 h, replicate 1
  Population Apoptotic (%): 24% and 18%
  Population Fragmented Nuclei (%): 30% and 12%
  Population Hoechst High Intensity Objects (%): 21% and 12%
  Population Mitochondria Different-Phenotype (%): 16% and 8%
  Population Mitotic Cells (%): 75% and 81%
  Population Normal (%): 78% and 87%
  Population Pyknosed Nuclei (%): 49% and 24%
  Total Cell Count: 575 and 589
12 h, replicate 2
  Population Apoptotic (%): 16% and 6%
  Population Fragmented Nuclei (%): 2% and 5%
  Population Healthy Nuclei (%): 79% and 89%
  Population Hoechst High Intensity Objects (%): 3% and 1%
  Population Membrane Permeable-Phenotype (%): 12% and 6%
  Population Mitotic Cells (%): 83% and 93%
  Population Normal (%): 96% and 98%
  Total Cell Count: 1131 and 1517
24 h, replicate 1
  Population Fragmented Nuclei (%): 29% and 10%
  Population Membrane Permeable-Phenotype (%): 10% and 16%
  Population Mitotic Cells (%): 66% and 89%
  Population Normal (%): 78% and 94%
  Population Tubulin-Different-Phenotype (%): 65% and 25%
  Total Cell Count: 555 and 720
24 h, replicate 2
  Population Apoptotic (%): 16%
  Population Healthy Nuclei (%): 76% and 79%
  Population Hoechst High Intensity Objects (%): 4% and 2%
  Population Membrane Permeable-Phenotype (%): 8% and 13%
  Population Mitotic Cells (%): 83%
  Population Normal (%): 95% and 97%
  Total Cell Count: 1110 and 2572

## COc1ccc(Oc2cc(NCCC(F)(F)F)c3ncc(-c4ccc(C(=O)NC5CC5)c(C)c4)n3n2)c(F)c1F [BAY-1217389]
12 h, replicate 1
  Population Apoptotic (%): 50% and 20%
  Population Fragmented Nuclei (%): 25% and 12%
  Population Healthy Nuclei (%): 28% and 63%
  Population Hoechst High Intensity Objects (%): 20% and 13%
  Population Membrane Permeable-Phenotype (%): 17% and 25%
  Population Mitotic Cells (%): 49% and 79%
  Population Normal (%): 79% and 86%
  Population Pyknosed Nuclei (%): 46% and 23%
  Population Tubulin-Different-Phenotype (%): 79% and 68%
  Total Cell Count: 607 and 639
12 h, replicate 2
  Population Apoptotic (%): 21% and 43%
  Population Fragmented Nuclei (%): 5% and 2%
  Population Healthy Nuclei (%): 89% and 86%
  Population Hoechst High Intensity Objects (%): 2% and 5%
  Population Mitotic Cells (%): 78% and 56%
  Population Normal (%): 97% and 94%
  Population Pyknosed Nuclei (%): 5% and 11%
  Population Tubulin-Different-Phenotype (%): 87% and 95%
  Total Cell Count: 1266 and 966
24 h, replicate 1
  Population Apoptotic (%): 53% and 25%
  Population Fragmented Nuclei (%): 25% and 9%
  Population Healthy Nuclei (%): 46% and 80%
  Population Hoechst High Intensity Objects (%): 18% and 7%
  Population Membrane Permeable-Phenotype (%): 9% and 24%
  Population Mitotic Cells (%): 46% and 74%
  Population Normal (%): 81% and 92%
  Population Tubulin-Different-Phenotype (%): 84%
  Total Cell Count: 575 and 704
24 h, replicate 2
  Population Fragmented Nuclei (%): 10% and 4%
  Population Healthy Nuclei (%): 87% and 88%
  Population Hoechst High Intensity Objects (%): 3% and 6%
  Population Mitotic Cells (%): 94% and 68%
  Population Normal (%): 96% and 93%
  Population Tubulin-Different-Phenotype (%): 91% and 95%
  Total Cell Count: 1717 and 1126
